Laboratory results as given in ChEMBL document CHEMBL2321816, “Synthesis and antitumor evaluation of arctigenin derivatives based on antiausterity strategy” (Eur J Med Chem, 2013).
Active and inactive are the calls of the source. No cut-off for these calls is given here.

What was measured:
[1] = system: PANC-1; experiment: Cytotoxicity against human PANC1 cells assessed as cell viability after 3 hrs by WST-8 cells; assay type: functional
In short: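 PANC-1 cells, 2 × 10⁴/well, grown 24 h in DMEM at 37 °C in 5% CO₂. Cells were PBS-washed and then exposed 24 h to serial dilutions in nutrient-deprived medium or in normal DMEM. After a PBS wash, WST-8 in DMEM was added for 3 h and A450 was read. Viability was taken against blank and control from the mean of three wells. PC50 is the concentration killing 50% of cells preferentially in NDM.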

[2] = organism: Mus musculus; experiment: Toxicity in human Capan1 cells injected BALB/cAJcl-nu-nu mouse assessed as behavior at 50 ug for 6 days in a week upto 28th days treatment started on 15th day tumor injection; assay type: organism-based; conditions: capan-1, 144 h
In short: (§1)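 Female BALB/cAJcl-nu/nu mice, five weeks old, injected s.c. on the right back with 5 × 10⁶ CAPAN-1 cells in DMEM. At two weeks, mice with tumors around 5 mm were randomized to treatment or vehicle groups. Drug was given from a DMSO stock (10 mg/mL) diluted in saline, 0.2 mL i.p., 6 days/week for 4 weeks. Body weight and tumor size were taken weekly. Tumors were weighed wet at the end.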

[3] = organism: Mus musculus; experiment: Toxicity in human Capan1 cells injected BALB/cAJcl-nu-nu mouse assessed as body weight at 50 ug for 6 days in a week upto 28th days treatment started on 15th day tumor injection; assay type: organism-based; conditions: capan-1, 144 h; in short: as §1
[4] = system: CAPAN-1; experiment: Antitumor activity against human Capan1 cells injected into BALB/cAJcl-nu-nu mouse assessed as reduction in tumor weight at 50 ug for 6 days in a week upto 28th days treatment started on 15th day tumor injection; assay type: functional; in short: as §1

| Structure (SMILES) | PC50 [1] | also measured |
| --- | --- | --- |
| COc1ccc(C[C@H]2COC(=O)[C@@H]2Cc2ccc(O)c(OCCO)c2)cc1OC | 7.7 µM | – |
| CCOc1cc(C[C@H]2C(=O)OC[C@@H]2Cc2ccc(OCC)c(OC)c2)ccc1O | 4.77 µM | – |
| CCOc1cc(C[C@H]2COC(=O)[C@@H]2Cc2ccc(O)c(OC)c2)ccc1OC | 4.71 µM | – |
| CCCOc1cc(C[C@H]2C(=O)OC[C@@H]2Cc2ccc(OC)c(OCC)c2)ccc1O | 3.54 µM | – |
| CCOc1cc(C[C@H]2C(=O)OC[C@@H]2Cc2ccc(OCC)c(OCC)c2)ccc1O | 0.78 µM | Activity [2]: Non-toxic; Activity [3]: Non-toxic; inhibition [4]: Active |
| CCOc1ccc(C[C@H]2COC(=O)[C@@H]2Cc2ccc(O)c(OC)c2)cc1OCC | 4.85 µM | – |
| CCCOc1cc(C[C@H]2C(=O)OC[C@@H]2Cc2ccc(OC)c(OCCC)c2)ccc1O | 13.6 µM | – |
| CCCOc1cc(C[C@H]2C(=O)OC[C@@H]2Cc2ccc(OC)c(OC)c2)ccc1O | 3.74 µM | – |
| COc1cc(C[C@H]2C(=O)OC[C@@H]2Cc2ccc(OC)c(OC)c2)ccc1O [ARCTIGENIN] | 0.8 µM | Activity [2]: Non-toxic; Activity [3]: Non-toxic; inhibition [4]: Active |
| CCCCOc1cc(C[C@H]2C(=O)OC[C@@H]2Cc2ccc(OC)c(OC)c2)ccc1O | 7.14 µM | – |
| CCOc1cc(C[C@H]2C(=O)OC[C@@H]2Cc2ccc(OC)c(OCC)c2)ccc1O | 0.66 µM | – |
| CCOc1ccc(C[C@H]2COC(=O)[C@@H]2Cc2ccc(O)c(OC)c2)cc1OC | 0.49 µM | – |
| COc1ccc(C[C@H]2COC(=O)[C@@H]2Cc2ccc(O)c(OC(C)C)c2)cc1OC | 4.16 µM | – |
| CCCCCCOc1cc(C[C@H]2C(=O)OC[C@@H]2Cc2ccc(OC)c(OC)c2)ccc1O | 3.89 µM | – |
| CCOc1cc(C[C@H]2C(=O)OC[C@@H]2Cc2ccc(OC)c(OC)c2)ccc1O | 3.74 µM | – |
| CCCOc1cc(C[C@H]2C(=O)OC[C@@H]2Cc2ccc(OCC)c(OCCC)c2)ccc1O | 28.6 µM | – |
